From paper PMC2766535 (Journal of separation science, 2009)
pKd: −log10 of the molar value.

Target: human serum albumin (HSA) (Homo sapiens, UniProt P02768)
Assay: frontal analysis, high-performance affinity chromatography on immobilized HSA
Type: binding
Summary of the method: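 Fatty-acid-free HSA immobilized by Schiff base on diol silica (40 (± 2) mg HSA/g silica), packed in a 5 cm × 2.1 mm i.d. column. A column without HSA corrected for non-specific binding. Test compound (0.5 µM to 30 µM) in pH 7.4, 0.067 M potassium phosphate was applied at 0.5 mL/min, 37°C, until plateau. Detection at 260 nm; mean breakthrough times were used.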

Chain of human serum albumin (HSA) (P02768 25-609): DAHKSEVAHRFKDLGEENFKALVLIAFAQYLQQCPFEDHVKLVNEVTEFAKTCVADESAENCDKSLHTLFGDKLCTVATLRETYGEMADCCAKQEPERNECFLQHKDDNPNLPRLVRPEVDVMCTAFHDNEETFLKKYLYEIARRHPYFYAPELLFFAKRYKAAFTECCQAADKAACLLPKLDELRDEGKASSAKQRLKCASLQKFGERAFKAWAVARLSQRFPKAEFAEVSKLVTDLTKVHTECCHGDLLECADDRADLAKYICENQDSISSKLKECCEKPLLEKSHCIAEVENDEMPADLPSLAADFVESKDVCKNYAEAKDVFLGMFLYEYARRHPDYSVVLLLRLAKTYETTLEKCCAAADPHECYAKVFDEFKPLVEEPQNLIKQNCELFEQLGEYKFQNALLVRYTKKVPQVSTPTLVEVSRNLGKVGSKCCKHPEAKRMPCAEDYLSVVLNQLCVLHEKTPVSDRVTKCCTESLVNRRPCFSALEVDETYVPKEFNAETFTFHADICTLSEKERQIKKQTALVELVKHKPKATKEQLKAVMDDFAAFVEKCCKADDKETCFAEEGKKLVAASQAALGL

Q: Cc1c[nH]c2ccccc12 [3-Methylindole] was tested. Which pKd did it give?
A: The pKd was 4.72.

Q: OCc1c[nH]c2ccccc12 [Indole-3-methanol] was tested. Which pKd did it give?
A: Its pKd is 5.08.

Q: CC(=O)c1c[nH]c2ccccc12 [3-Acetylindole] was tested. Which pKd did it give?
A: Its pKd is 4.89.

Q: How did the pKd turn out when O=C(O)CCc1c[nH]c2ccccc12 [Indole-3-propionic acid] was run?
A: Its pKd is 5.04.

Q: O=C(O)CCCc1c[nH]c2ccccc12 [Indole-3-butyric acid] was tested. Which pKd did it give?
A: Its pKd is 5.99.
